According to ChEMBL document CHEMBL1158097, “Kahalalide derivatives from the Indian sacoglossan mollusk Elysia grandifolia” (J Nat Prod, 2006):
Calls of active or inactive are those of the source. The calls are words filed in the database; no cut-off is given here.

Experiments:
MCF7 = assay: Cytotoxicity against human MCF7 cells after 24 hrs by MTT assay; type: functional, cell-based; conditions: MCF7, 24 h
Summary of the method: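 MCF7 cells were exposed to compounds for 24 h, and viability was read as MTT reduction by absorbance of reduced MTT at 560 nm. DMSO served as control. Data are mean ± SEM, n = 3.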

[1] = Cytotoxicity against mouse L1578Y cells after 24 hrs by MTT assay; type: functional, cell-based
HeLa = assay: Cytotoxicity against human HeLa cells after 24 hrs by MTT assay; type: functional, cell-based
H4IIE = assay: Cytotoxicity against rat H4IIE cells after 24 hrs by MTT assay; type: functional, cell-based
PC-12 = assay: Cytotoxicity against rat PC12 cells after 24 hrs by MTT assay; type: functional, cell-based
Cladosporium herbarum = assay: Antifungal activity against Cladosporium herbarum DSM 62121 at 5 ug/disk after 24 hrs by agar diffusion assay; type: functional; conditions: for zone of inhibition at 5 µg/disc: DSM 62121, 24 h, read-out: IZ
Cladosporium cucumerinum = assay: Antifungal activity against Cladosporium cucumerinum DSM 62122 at 5 ug/disk after 24 hrs by agar diffusion assay; type: functional; conditions: for zone of inhibition at 5 µg/disc: DSM 62122, 24 h, read-out: IZ
Saccharomyces cerevisiae = assay: Antifungal activity against Saccharomyces cerevisiae DSM 1333 at 5 ug/disk after 24 hrs by agar diffusion assay; type: functional, organism-based
Bacillus subtilis = assay: Antibacterial activity against Bacillus subtilis DSM 2109 at 5 ug/disk after 24 hrs by agar diffusion assay; type: functional, organism-based
Escherichia coli = assay: Antibacterial activity against Escherichia coli DSM 10290 at 5 ug/disk after 24 hrs by agar diffusion assay; type: functional, organism-based

Compound	IC50 (MCF7) [µM]	IC50 [1] [µM]	Activity (HeLa)	Activity (H4IIE)	Activity (PC-12)	zone of inhibition at 5 µg/disc (Cladosporium herbarum) [mm]	zone of inhibition at 5 µg/disc (Cladosporium cucumerinum) [mm]	Activity (Saccharomyces cerevisiae)	Activity (Bacillus subtilis)	Activity (Escherichia coli)	Activity (Cladosporium herbarum)	Activity (Cladosporium cucumerinum)	inhibition zone (IZ) (Cladosporium herbarum) [mm]	inhibition zone (IZ) (Cladosporium cucumerinum) [mm]
CC(C)CCCCCC1CC(=O)N[C@H](C)C(=O)N[C@H](C)C(=O)NC(CC(C)C)C(=O)N2CCC[C@H]2C(=O)NC(CC(C)C)C(=O)N[C@@H](Cc2c[nH]c3ccccc23)C(=O)O1 (some centres undefined) [KAHALALIDE E]	4.5	–	–	–	–	–	–	–	–	–	–	–	–	–
C/C=C1\NC(=O)[C@H](Cc2ccccc2)NC(=O)[C@@H](C(C)C)NC(=O)[C@@H]([C@H](C)CC)NC(=O)[C@H](NC(=O)[C@H](NC(=O)[C@H](CCCN)NC(=O)[C@H]2CCCN2C(=O)[C@H](NC(=O)[C@@H](NC(=O)[C@@H](NC(=O)[C@H](NC(=O)CCCC(C)C)C(C)C)[C@@H](C)O)C(C)C)C(C)C)[C@H](C)CC)[C@H](C)OC(=O)[C@H](C(C)C)NC1=O [KAHALALIDE F]	0.22	4.26	inactive	inactive	inactive	17	24	inactive	inactive	inactive	–	–	–	–
C/C=C1\NC(=O)[C@H](Cc2ccccc2)NC(=O)C(C(C)C)NC(=O)C(C(C)C)NC(=O)[C@H](NC(=O)[C@H](NC(=O)[C@H](CCCN)NC(=O)[C@H]2CCCN2C(=O)C(NC(=O)C(NC(=O)C(NC(=O)[C@@H](CCC(=O)O)NC(=O)CCCCCC(C)C)C(C)C)C(C)C)C(C)C)[C@@H](C)CC)[C@@H](C)OC(=O)C(C(C)C)NC1=O (some centres undefined) [KAHALALIDE R]	0.14	4.28	inactive	inactive	inactive	16	24	inactive	inactive	inactive	–	–	–	–
C/C=C1\NC(=O)[C@H](Cc2ccccc2)NC(=O)C(C(C)C)NC(=O)C(C(C)C)NC(=O)[C@H](NC(=O)[C@H](NC(=O)[C@H](CCCN)NC(=O)[C@H]2CCCN2C(=O)C(NC(=O)C(NC(=O)C(NC(=O)[C@@H](CCC(=O)O)NC(=O)CCCC(O)CC(C)C)C(C)C)C(C)C)C(C)C)[C@@H](C)CC)[C@@H](C)OC(=O)C(C(C)C)NC1=O (some centres undefined) [KAHALALIDE S]	3.55	–	–	–	–	–	–	inactive	inactive	inactive	inactive	inactive	–	–
NYSTATIN	–	–	–	–	–	–	–	–	–	–	–	–	19	39
